PfGluPho inh: PfG6PD (Plasmodium falciparum) enzyme inhibition; inhibition, % at 20 µM; PfGluPho enzyme, NADPH resazurin-diaphorase fluorescence; AID 504690; 0.78% of 350,000 active;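 active means inhibition reaching at least a set limit at 20 µM in the primary screen, cut at about 59% in these data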
HKDC1 inh: blocks human hexokinase HKDC1 activity; 0.16% of 340,000 active; Q2TB90; recombinant HKDC1, G6PDH/diaphorase resazurin coupled fluorescence; inhibition, % at 20 µM;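 active means inhibition above about 35% when tested at 20 µM, limit read from the data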
Target sequence (Q2TB90 whole entry, looked up): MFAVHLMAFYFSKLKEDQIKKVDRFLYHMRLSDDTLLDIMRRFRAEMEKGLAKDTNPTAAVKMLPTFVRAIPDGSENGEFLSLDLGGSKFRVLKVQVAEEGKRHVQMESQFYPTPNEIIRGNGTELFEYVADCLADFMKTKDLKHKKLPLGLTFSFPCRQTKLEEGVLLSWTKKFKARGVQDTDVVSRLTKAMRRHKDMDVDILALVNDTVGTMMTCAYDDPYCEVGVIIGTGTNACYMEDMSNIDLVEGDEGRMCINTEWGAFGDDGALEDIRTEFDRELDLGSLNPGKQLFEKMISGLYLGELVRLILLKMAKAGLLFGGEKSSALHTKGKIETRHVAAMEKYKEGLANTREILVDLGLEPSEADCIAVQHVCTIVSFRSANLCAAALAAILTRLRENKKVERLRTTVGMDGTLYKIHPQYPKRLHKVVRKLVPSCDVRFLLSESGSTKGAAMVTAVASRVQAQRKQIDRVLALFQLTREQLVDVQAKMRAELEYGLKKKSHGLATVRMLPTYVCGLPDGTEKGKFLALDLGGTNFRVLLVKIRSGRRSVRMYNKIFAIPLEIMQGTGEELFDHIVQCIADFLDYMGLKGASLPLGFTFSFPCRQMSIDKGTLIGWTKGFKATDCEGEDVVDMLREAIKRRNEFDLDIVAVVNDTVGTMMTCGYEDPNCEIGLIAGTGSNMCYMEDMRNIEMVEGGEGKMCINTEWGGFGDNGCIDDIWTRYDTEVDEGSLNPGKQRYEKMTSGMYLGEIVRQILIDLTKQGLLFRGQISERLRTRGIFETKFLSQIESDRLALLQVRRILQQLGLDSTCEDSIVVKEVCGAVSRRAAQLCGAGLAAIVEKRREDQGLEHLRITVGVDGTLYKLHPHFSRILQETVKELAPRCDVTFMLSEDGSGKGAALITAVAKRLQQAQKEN
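Assay system: recombinant HKDC1 hexokinase; detection: coupled resazurin fluorescence, excitation 525 nm, emission 613 nm; benchmarks: DMSO-plus-enzyme-mix negative control, buffer-substituted positive control; compound dosing: single 20 µM dose; schedule: 90 min at room temperature in dark; also added: glucose plus 1 mM ATP as hexokinase substrates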
Diaphorase act: counter-screen for diaphorase-based assays: diaphorase activators and chemical reducers. Diaphorase/resazurin coupled assay, resorufin fluorescence, 16 min; active compounds read high; 1 = vehicle wells, 0 = NADH-free wells. activation factor at 20 µM. 0.005% of 190,000 active. AID 1229;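 active means diaphorase activity raised at least twofold by the compound at 20 µM; inactive means activation factor below 2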
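Assay system: Purified diaphorase enzyme from Clostridium kluyveri | Amount: Enzyme 0.07 U/mL final | Dosing: Compound 20 µM once, DMSO 1% | Timing: 16 min reaction at room temperature | Detection: Fluorescence, excitation 544 nm and emission 590 nm | Evaluation: Higher resorufin formation from activation or reduction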
Diaph inh CS: counter-screen for diaphorase-based assays: diaphorase inhibitors and chemical oxidizers; diaphorase resazurin-to-resorufin fluorescence, NADH, 16 min; bacterial (C. kluyveri) enzyme, not human; inhibition, % at 20 µM; 0.69% of 190,000 active;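 active means primary screen inhibition at 20 µM above a set limit, cut at about 50% in these data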
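Assay system: diaphorase enzyme from Clostridium kluyveri. Quantity: enzyme working solution with 0.14 U/mL diaphorase. Schedule: reaction incubation of 16 min at room temperature. Technique: resorufin fluorescence, excitation 544 nm, emission 590 nm. Controls: No-NADH positive control and DMSO neutral control.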
G6PDH CS: inhibits Leuconostoc G6PDH, flagging false hits in G6PDH-based assays; Purified L. mesenteroides G6PDH, diaphorase/resazurin coupled fluorescence, 45 min; inhibition, % at 5 µM; 0.12% of 200,000 active; in the data active means inhibition above about 50%
PfG6PD confirm: PfG6PD inhibition, single-dose confirmed. 34% of 2,400 active. shares compounds with PfGluPho inh. inhibition, % at 20 µM. recombinant PfGluPho, NADPH-diaphorase-resazurin fluorescence. AID 504753;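 active means inhibition of at least 50% at 20 µM in any single replicate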
Diaphorase 10uM: diaphorase inhibition or oxidation at 10 uM NADPH. diaphorase-coupled resazurin reduction, fluorescence, NADPH 10 uM. 39% of 820 active. inhibition, % at 20 µM. shares compounds with PfGluPho inh;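 active means average inhibition reaching 50% or more with the compound at 20 µM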;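 further: resorufin red fluorescence formed as diaphorase reduces resazurin using NADPH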
Diaphorase 30uM: diaphorase inhibition or oxidation at 30 uM NADPH; shares compounds with PfGluPho inh; Diaphorase/resazurin coupled assay, resorufin fluorescence; inhibition, % at 20 µM; 29% of 820 active; AID 504863;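 active means inhibition averaging 50% or more, tested at 20 µM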
Numbers stand for hits; . = inactive; / = no result shown. Most compounds without a hit are left out; they make up all but 1.3% or so of the library.

SMILES	PfGluPho inh	HKDC1 inh	Diaphorase act	Diaph inh CS	G6PDH CS	PfG6PD confirm	others
O=S(=O)(Nc1cccc2ncccc12)c1cccs1	99	.	.	.	.	61	Diaphorase 10uM=62;Diaphorase 30uM=56
OCc1ccccc1SSc1ccccc1CO	67	.	/	/	/	54	Diaphorase 10uM=.;Diaphorase 30uM=.
O=C(CSc1cccc2cccnc12)N/N=C/c1ccc(F)cc1	84.7	.	/	/	/	64.9	Diaphorase 10uM=61.1;Diaphorase 30uM=53.8
CC(C)(C)c1cc(C2=CSC3=NCCN23)cc(C(C)(C)C)c1O	.	.	/	/	/	/
CCCOCc1ccc(O)c2ncccc12	.	.	/	/	/	/
CCOc1ccc(N(CC(=O)N2CCN(c3ccc(F)cc3)CC2)S(=O)(=O)c2c(C)noc2C)cc1	.	.	/	/	/	/
O=C1CC2(CCCCC2)CC(=O)N1CCc1ccccc1	.	.	/	/	/	/
Cc1ccc(S(=O)(=O)SCCCSS(=O)(=O)c2ccc(C)cc2)cc1	123	.	/	/	/	81	Diaphorase 10uM=.;Diaphorase 30uM=.
O=C(Nc1cccc(F)c1)c1ccc(-c2ccccc2Cl)o1	79	.	.	.	.	.
Cc1ccc(C(=O)Nc2nnc(S(=O)(=O)N3CCOCC3)s2)cc1	101.3	.	/	/	/	61.5	Diaphorase 10uM=51.6;Diaphorase 30uM=50.8
CN(Cc1ccccc1)S(=O)(=O)c1nnc(NC(=O)c2ccc(F)cc2)s1	78	.	/	/	/	.
COc1ccc(/C=C(/NC(=O)c2ccccc2)C(=O)N/N=C/c2cccs2)cc1OC	.	.	.	.	.	/
CS(=O)(=O)N(CC(=O)NCc1cccnc1)Cc1ccc(Cl)cc1	.	.	.	.	.	/
CCCCCCCN(c1ccccc1)[C@@H]1C[C@H]2CCCC(=O)N3CC[C@@H](C1)[C@@H]23	.	.	/	/	/	/
CC(c1ccccc1)c1nnc(NC(=O)c2ccc3c(c2)OCO3)s1 (stereo not drawn)	.	.	/	/	/	/
C[C@]12CC[C@@H]3c4cc(O)c(O)cc4CC[C@H]3[C@@H]1CC[C@@H]2O	97	.	.	66	.	86	Diaphorase 10uM=.;Diaphorase 30uM=.
COc1ccc(F)cc1S(=O)(=O)Nc1ccc(C)cc1	63	.	.	.	.	.
COc1c(Cl)c(=O)oc2ccc(Cl)cc12	.	/	/	/	/	/
CCOC(=O)C1CCN(C(=O)COC(=O)CSc2ccc([N+](=O)[O-])cc2)CC1	.	.	/	/	/	/
Cc1ccc2nc(SCC(=O)NC3CCCc4ccccc43)[nH]c2c1 (stereo not drawn)	75	.	.	.	.	59	Diaphorase 10uM=64;Diaphorase 30uM=.
Cc1cc(C)c2c(N)c3cccc(C)c3nc2n1	.	.	.	.	.	/
CCOc1ccc(/C=C/[N+](=O)[O-])c2ccccc12	63.5	.	.	.	.	.
Cc1ccc(NC(=O)c2ccc(-n3cccn3)c([N+](=O)[O-])c2)cc1C	77	.	.	.	.	.
CC(C)c1ccc(C2CC(=O)N3CN(Cc4ccco4)CSC3=C2C#N)cc1 (stereo not drawn)	61	.	.	.	.	.
O=C1OCCN1C(=O)[C@H]1[C@H](c2ccc([N+](=O)[O-])cc2)C(c2ccc(F)cc2)=NN1c1ccc(Br)cc1	.	.	/	/	/	/
SMILES	PfGluPho inh	HKDC1 inh	Diaphorase act	Diaph inh CS	G6PDH CS	PfG6PD confirm	others
O=C(Nc1nnc(S(=O)(=O)N2CCCC2)s1)c1cccc([N+](=O)[O-])c1	97.3	.	/	/	/	76.7	Diaphorase 10uM=50.1;Diaphorase 30uM=.
CS(=O)(=O)N1CCC(C(=O)Nc2ccc(Cl)cc2Cl)CC1	.	/	/	/	/	/
Cc1cccc(C(=O)Nc2sc3c(c2C(=O)O)CCC3)c1	60	.	/	/	/	.
CN(Cc1ccco1)S(=O)(=O)c1nnc(NC(=O)c2cccc(Cl)c2)s1	86	.	/	/	/	.
Cc1ccccc1C(=O)N/N=C/c1ccc([N+](=O)[O-])s1	.	.	.	.	.	/
Oc1ccc(CN2CCc3ccccc3C2)c2cccnc12	.	.	.	.	.	/
O=[N+]([O-])c1cnc(Sc2ccncn2)c([N+](=O)[O-])c1	80	/	/	/	/	59	Diaphorase 10uM=.;Diaphorase 30uM=.
CC(OC(=O)/C=C/c1cccs1)C(=O)Nc1ccc(C(N)=O)cc1 (stereo not drawn)	.	.	/	/	/	/
O=C(Nc1nnc(CSCc2ccccc2F)s1)c1cccc([N+](=O)[O-])c1	61.1	.	.	.	.	.
CC(C)OCCCNC(=O)c1cccc2c1C(=O)c1ccc(Cl)cc1S2(=O)=O	.	.	/	/	/	/
Nc1ccccc1SC(CC(=O)c1ccccc1)c1ccc([N+](=O)[O-])cc1 (stereo not drawn)	61	/	/	/	/	.
COc1ccc(C2C(C#N)=C(N)Oc3cc(C)n(Cc4ccco4)c(=O)c32)cc1 (stereo not drawn)	.	.	.	.	.	/
COc1ccc(C(=O)Nc2nnc(S(=O)(=O)N3CCCCCC3)s2)cc1OC	.	.	/	/	/	/
COc1ccc(C(C)=O)c(OCC(=O)NCCC2=CCCCC2)c1	65	/	/	/	/	.
Oc1ccc(Cl)cc1/C=C/c1ccc2cccc(O)c2n1	74	.	.	.	.	.
Cc1nc2cc(Cl)ccc2c(=O)n1Cc1ccncc1	.	.	/	/	/	/
NC(=O)NCCC1=CCCCC1	.	.	.	.	.	/
CCOc1ccc(OCC)c(-c2c(=O)n(OCc3ccccc3Br)c3ccccc3[n+]2[O-])c1	.	.	.	.	.	/
COc1cccc(C(=O)Nc2sc3c(c2C(=O)O)CCCC3)c1	88	.	/	/	/	.
CC(C)c1ccc(NC(=O)C2CCCCN2S(=O)(=O)c2ccccc2)cc1 (stereo not drawn)	.	.	/	/	/	/
O=C(Nc1ccc(Cl)c(Cl)c1)NC1CCS(=O)(=O)C1 (stereo not drawn)	.	.	/	/	/	/
Nc1cc(S(=O)(=O)N2CCCCC2)ccc1N1CCCCC1	.	.	/	/	/	/
O=c1c(O)c(-c2ccccc2)oc2cc(O)cc(O)c12	.	.	/	/	/	/
CCN(c1ccccc1)S(=O)(=O)c1ccc(N2CCN(c3ccc(O)cc3)CC2)nc1	75.8	.	/	/	/	.
O=C(Cc1cccc(NC(=O)C2CCCN(C(=O)CCc3ccccc3)C2)c1)Nc1ccc(C(=O)N2CCOCC2)cc1 (stereo not drawn)	.	.	/	/	/	/
O=[N+]([O-])c1ccc(NN=C(Oc2ccccc2)c2ccc([N+](=O)[O-])cc2)cc1	.	/	/	/	/	/
O=c1c(O)c(-c2cc(O)c(O)c(O)c2)oc2cc(O)cc(O)c12	67.0	.	/	/	/	.

Bioassay records: PubChem BioAssay, Sanford-Burnham Center for Chemical Genomics
